The text below walks through data of ChEMBL document CHEMBL4406821, “Novel dual inhibitors targeting CDK4 and VEGFR2 synergistically suppressed cancer progression and angiogenesis” (Eur J Med Chem, 2019).

Structures are written as SMILES. Activity calls are given as the source filed them. No cut-off for these calls is given here.

The target in data set [1] is Vascular endothelial growth factor receptor 2 (Homo sapiens, UniProt P35968). In words: Inhibition of VEGFR2 in HUVEC cells assessed as reduction in STAT3 phosphorylation at 20 to 40 nM incubated for 48 hrs by Western blot analysis. Format: cell-based. The essentials: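 HUVECs were maintained in 1640 medium with 10% FBS. They were treated with graded concentrations for 48 h, PBS-washed and lysed in RIPA buffer. Immunoblots were probed for total and phospho VEGFR2, STAT3, Akt, Erk1 and Src, each at 1:1000. β-actin served as loading control.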
On the technique in general: Immunoblotting shows a protein as a band on a membrane.

The subject of another data set is MDA-MB-231. In words: Induction of apoptosis in human MDA-MB-231 cells assessed as increase in early apoptotic cells at 20 to 40 nM incubated for 48 hrs by annexin V FITC and propidium iodide staining based flow cytometry. It counts as functional, cell-based. An outline of the steps:
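Cells were treated for 48 h, stained with FITC Annexin V and PI, and analyzed by flow cytometry to count early and late apoptotic cells.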
On the technique in general: Flow cytometry measures light scatter and fluorescence of single cells or particles in a stream.

A short description of data set [2]: Toxicity in NOD/SCID BALB/c mouse xenografted with human SiHa cells assessed as toxic effects in kidney at 40 mg/kg, po administered for 48 hrs by hematoxylin and eosin staining method. To be noted: in vivo. It counts as organism-based.
The nature of data set [3]: AUMC (0 to t) in Sprague-Dawley rat at 10 mg/kg at 10 mg/kg, po by HPLC-MS analysis. Format: ADME, organism-based. The following applies: in vivo. An outline of the steps: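 Rats fitted with jugular vein catheters for serial blood sampling. Compound dissolved in saline with 5% (v/v) DMSO and given as a single 10 mg/kg dose iv or po after an overnight fast, n = 5 per group. Plasma isolated at once and measured by HPLC with tandem MS detection. Parameters derived by noncompartmental fitting.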

A short description of data set [4]: MRT (0 to t) in Sprague-Dawley rat at 10 mg/kg at 10 mg/kg, po by HPLC-MS analysis. Format: ADME, organism-based. The following applies: in vivo.
A further data set has as its system Saccharomyces cerevisiae. Briefly: Inhibition of recombinant fungi CK1 (2 to 298 residues) at 1 uM using KRRRALS(p)VAS as substrate incubated for 40 mins in presence of [gamma-33P]-ATP by scintillation counting method relative to control. The essentials: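 Kinase panel profiling at 1 μM performed by Eurofins KinaseProfiler; percent inhibition reported as mean of two independent experiments.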

Data set [5] has as its target Eukaryotic elongation factor 2 kinase (Homo sapiens) (UniProt O00418). Briefly: Inhibition of recombinant human eEF-2K (2 to end residues) at 1 uM using RKKFGESEKTKTKEFL as substrate incubated for 40 mins in presence of [gamma-33P]-ATP by scintillation counting method relative to control. The essentials:
(§1)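 Tested at a single 1 uM in an outsourced commercial kinase-profiling panel, read as percent inhibition. Each value is the mean of two independent experiments.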

Data set [6] has as its target Ephrin type-A receptor 1 (Homo sapiens) (UniProt P21709). Briefly: Inhibition of recombinant human EPhA1 (568 to end residues) at 1 uM using KKKSPGEYVNIEFG as substrate incubated for 40 mins in presence of [gamma-33P]-ATP by scintillation counting method relative to control.
The target of data set [7] is Ephrin type-A receptor 2 (Homo sapiens) (UniProt P29317). In words: Inhibition of recombinant human EPhA2 (596 to 900 residues) at 1 uM using poly(Glu, Tyr) 4:1as substrate incubated for 40 mins in presence of [gamma-33P]-ATP by scintillation counting method relative to control.
Data set [8] has as its target Receptor tyrosine-protein kinase erbB-2 (Homo sapiens) (UniProt P04626). Briefly: Inhibition of recombinant human ERBB2 (676 to end residues) at 1 uM using poly (Glu, Tyr) 4:1 as substrate incubated for 40 mins in presence of [gamma-33P]-ATP by scintillation counting method relative to control.
For data set [9], the target named is Serine/threonine-protein kinase 10 (Homo sapiens) (UniProt O94804). Briefly: Inhibition of recombinant human LOK (1 to 348 residues) at 1 uM using RLGRDKYKTLRQIRQ as substrate incubated for 40 mins in presence of [gamma-33P]-ATP by scintillation counting method relative to control.
Data set [10] deals with Serine/threonine-protein kinase MRCK beta (Homo sapiens) (UniProt Q9Y5S2). Briefly: Inhibition of recombinant human MRCKbeta (1 to 473 residues) at 1 uM using KKRNRTLTV as substrate incubated for 40 mins in presence of [gamma-33P]-ATP by scintillation counting method relative to control.
For data set [11], the target named is Ribosomal protein S6 kinase alpha-4 (Homo sapiens) (UniProt O75676). Briefly: Inhibition of recombinant human MSK2 (2 to end residues) at 1 uM using GRPRTSSFAEGKK as substrate incubated for 40 mins in presence of [gamma-33P]-ATP by scintillation counting method relative to control.
Data set [12] deals with Ribosomal protein S6 kinase beta-1 (Homo sapiens) (UniProt P23443). Briefly: Inhibition of recombinant human p70S6K (1 to 421 residues) at 1 uM using KKRNRTLTV as substrate incubated for 40 mins in presence of [gamma-33P]-ATP by scintillation counting method relative to control.
Data set [13] deals with SNF-related serine/threonine-protein kinase (Homo sapiens) (UniProt Q9NRH2). Briefly: Inhibition of recombinant human SNRK (1 to 505 residues) at 1 uM using KKLRRTLSFAEPG as substrate incubated for 40 mins in presence of [gamma-33P]-ATP by scintillation counting method relative to control. The essentials:
as §1

Data set [14] concerns the target Mitogen-activated protein kinase kinase kinase 7 (Homo sapiens) (UniProt O43318). In words: Inhibition of recombinant human TAK1 (1 to 303 residues) at 1 uM using casein as substrate incubated for 40 mins in presence of [gamma-33P]-ATP by scintillation counting method relative to control.
For data set [15], the target named is Serine/threonine-protein kinase ULK3 (Homo sapiens) (UniProt Q6PHR2). Briefly: Inhibition of recombinant human full length ULK3 at 1 uM using casein as substrate incubated for 40 mins in presence of [gamma-33P]-ATP by scintillation counting method relative to control.
A further data set concerns HeLa. In words: Induction of cell cycle arrest in human HeLa cells assessed as decrease in accumulation in S phase at 40 to 80 nM incubated for 36 hrs by propidium iodide staining based flow cytometry. Format: functional. The essentials: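 Cells were treated with graded concentrations for 36 h, then fixed overnight in 70% ice-cold ethanol at 4°C and resuspended in PBS. Staining used 50 µg/ml PI plus 5 µg/ml RNase at 37°C for 30 min. DNA content was analysed by FACS to give G0/G1, S and G2/M fractions.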

Data set [16] can be described thus: Toxicity in BALB/c mouse assessed as toxic effects in spleen at 40 mg/kg, po administered for 48 hrs by hematoxylin and eosin staining method. To be noted: in vivo.
The subject of a further data set is Mus musculus. In words: Antiangiogenic activity in Matrigel plug angiogenic BALB/c mouse assessed as reduction in blood vessel formation at 20 mg/kg, sc measured after 10 days by Matrigel plug assay. Format: functional, organism-based. An outline of the steps:
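Balb/c mice, 5 weeks old, were injected subcutaneously with 750 µL of a 2:1 mix of growth factor-reduced Matrigel and compound (10 or 20 mg/kg) or vehicle. Plugs were harvested after 10 days and the subcutaneous vessels photographed.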

Eukaryotic elongation factor 2 kinase (Homo sapiens), sequence (O00418 whole entry): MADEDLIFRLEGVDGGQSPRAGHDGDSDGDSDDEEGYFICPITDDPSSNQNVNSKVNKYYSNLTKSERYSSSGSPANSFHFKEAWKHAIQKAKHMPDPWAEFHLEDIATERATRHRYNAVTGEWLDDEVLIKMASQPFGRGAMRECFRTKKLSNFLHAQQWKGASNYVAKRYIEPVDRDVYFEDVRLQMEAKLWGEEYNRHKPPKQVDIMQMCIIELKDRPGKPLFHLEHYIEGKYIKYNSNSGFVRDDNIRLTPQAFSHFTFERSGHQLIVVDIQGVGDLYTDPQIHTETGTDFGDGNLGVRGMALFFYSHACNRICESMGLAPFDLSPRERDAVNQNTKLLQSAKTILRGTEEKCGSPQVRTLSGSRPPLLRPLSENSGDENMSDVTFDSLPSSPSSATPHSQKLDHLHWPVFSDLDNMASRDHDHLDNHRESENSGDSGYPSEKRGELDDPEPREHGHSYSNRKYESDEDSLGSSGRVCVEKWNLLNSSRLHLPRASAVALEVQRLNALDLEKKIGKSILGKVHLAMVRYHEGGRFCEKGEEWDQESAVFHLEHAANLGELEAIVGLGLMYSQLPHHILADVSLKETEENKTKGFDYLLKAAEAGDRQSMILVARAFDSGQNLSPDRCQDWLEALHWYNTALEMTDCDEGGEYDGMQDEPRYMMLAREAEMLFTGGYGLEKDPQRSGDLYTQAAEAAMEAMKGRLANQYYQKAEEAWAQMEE
Serine/threonine-protein kinase ULK3 (Homo sapiens), sequence (Q6PHR2 whole entry): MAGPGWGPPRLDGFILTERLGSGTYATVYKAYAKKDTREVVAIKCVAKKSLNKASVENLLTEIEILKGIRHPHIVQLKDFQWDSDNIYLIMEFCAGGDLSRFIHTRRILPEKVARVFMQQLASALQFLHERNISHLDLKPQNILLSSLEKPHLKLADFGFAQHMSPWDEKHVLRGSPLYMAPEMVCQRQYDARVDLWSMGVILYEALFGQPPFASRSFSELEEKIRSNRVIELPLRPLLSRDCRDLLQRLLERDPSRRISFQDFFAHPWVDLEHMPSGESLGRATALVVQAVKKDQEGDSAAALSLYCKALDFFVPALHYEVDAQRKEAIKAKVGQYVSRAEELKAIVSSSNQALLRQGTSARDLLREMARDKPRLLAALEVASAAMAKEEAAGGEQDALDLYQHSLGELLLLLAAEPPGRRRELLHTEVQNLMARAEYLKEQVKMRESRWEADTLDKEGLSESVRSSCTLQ
Serine/threonine-protein kinase MRCK beta (Homo sapiens), sequence (Q9Y5S2 whole entry, the tested form may be a part): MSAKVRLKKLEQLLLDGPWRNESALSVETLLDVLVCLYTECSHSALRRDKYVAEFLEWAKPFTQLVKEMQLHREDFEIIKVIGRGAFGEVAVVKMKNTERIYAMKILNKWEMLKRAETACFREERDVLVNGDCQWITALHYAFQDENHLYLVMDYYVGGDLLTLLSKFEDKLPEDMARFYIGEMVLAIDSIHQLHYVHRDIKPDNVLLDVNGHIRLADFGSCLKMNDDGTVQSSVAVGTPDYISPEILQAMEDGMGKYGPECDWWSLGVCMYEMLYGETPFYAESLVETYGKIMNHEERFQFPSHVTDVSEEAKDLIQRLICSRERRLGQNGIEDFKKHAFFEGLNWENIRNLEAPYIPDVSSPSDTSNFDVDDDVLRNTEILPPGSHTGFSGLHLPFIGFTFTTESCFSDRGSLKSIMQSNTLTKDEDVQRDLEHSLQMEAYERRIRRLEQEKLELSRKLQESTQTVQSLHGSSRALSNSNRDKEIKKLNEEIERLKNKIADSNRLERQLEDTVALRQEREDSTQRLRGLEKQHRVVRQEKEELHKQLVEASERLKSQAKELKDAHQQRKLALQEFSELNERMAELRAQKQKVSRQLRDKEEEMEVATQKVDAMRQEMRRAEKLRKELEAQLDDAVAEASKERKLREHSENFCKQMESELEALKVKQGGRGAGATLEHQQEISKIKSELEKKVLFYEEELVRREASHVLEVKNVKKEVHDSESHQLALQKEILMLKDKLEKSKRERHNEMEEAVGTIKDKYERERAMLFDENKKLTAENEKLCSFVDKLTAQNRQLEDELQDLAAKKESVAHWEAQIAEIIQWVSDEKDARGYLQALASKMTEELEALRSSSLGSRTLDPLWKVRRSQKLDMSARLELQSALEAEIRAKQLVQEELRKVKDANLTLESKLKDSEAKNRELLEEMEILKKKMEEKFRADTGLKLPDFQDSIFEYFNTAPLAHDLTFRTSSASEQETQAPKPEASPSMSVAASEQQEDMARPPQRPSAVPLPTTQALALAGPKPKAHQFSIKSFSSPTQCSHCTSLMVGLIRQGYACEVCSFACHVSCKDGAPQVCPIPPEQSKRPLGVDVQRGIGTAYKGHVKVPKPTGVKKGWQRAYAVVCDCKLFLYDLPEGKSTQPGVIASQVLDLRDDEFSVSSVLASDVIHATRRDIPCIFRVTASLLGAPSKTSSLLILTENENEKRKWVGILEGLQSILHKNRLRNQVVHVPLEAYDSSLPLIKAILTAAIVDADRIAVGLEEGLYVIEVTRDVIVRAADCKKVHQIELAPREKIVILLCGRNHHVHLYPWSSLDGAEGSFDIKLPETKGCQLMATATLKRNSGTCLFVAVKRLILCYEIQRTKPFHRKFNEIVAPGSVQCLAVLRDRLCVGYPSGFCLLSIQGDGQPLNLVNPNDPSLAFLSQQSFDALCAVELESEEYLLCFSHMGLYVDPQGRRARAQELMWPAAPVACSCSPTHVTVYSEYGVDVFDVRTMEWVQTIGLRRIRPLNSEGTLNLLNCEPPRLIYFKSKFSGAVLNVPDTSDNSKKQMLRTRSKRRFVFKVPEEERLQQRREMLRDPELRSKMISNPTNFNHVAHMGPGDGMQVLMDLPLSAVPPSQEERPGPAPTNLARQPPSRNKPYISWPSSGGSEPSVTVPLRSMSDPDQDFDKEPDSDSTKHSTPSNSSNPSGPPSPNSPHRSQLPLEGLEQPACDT
Mitogen-activated protein kinase kinase kinase 7 (Homo sapiens), sequence (O43318 whole entry, the tested form may be a part): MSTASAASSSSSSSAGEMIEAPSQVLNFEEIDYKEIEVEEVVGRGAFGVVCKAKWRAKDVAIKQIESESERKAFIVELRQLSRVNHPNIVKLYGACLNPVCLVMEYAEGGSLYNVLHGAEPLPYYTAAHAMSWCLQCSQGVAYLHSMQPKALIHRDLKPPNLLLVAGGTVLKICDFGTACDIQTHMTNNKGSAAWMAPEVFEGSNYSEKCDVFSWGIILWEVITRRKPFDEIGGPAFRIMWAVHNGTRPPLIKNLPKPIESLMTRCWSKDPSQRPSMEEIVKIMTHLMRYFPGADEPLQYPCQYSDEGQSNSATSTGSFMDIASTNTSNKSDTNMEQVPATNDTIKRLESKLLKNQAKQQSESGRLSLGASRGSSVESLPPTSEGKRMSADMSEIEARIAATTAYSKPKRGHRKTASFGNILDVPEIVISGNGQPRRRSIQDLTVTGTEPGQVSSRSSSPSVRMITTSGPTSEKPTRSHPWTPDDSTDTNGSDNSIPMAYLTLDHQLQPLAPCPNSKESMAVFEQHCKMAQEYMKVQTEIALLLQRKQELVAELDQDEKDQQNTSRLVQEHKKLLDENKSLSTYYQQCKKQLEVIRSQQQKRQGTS
Ephrin type-A receptor 1 (Homo sapiens), sequence (P21709 whole entry, the tested form may be a part): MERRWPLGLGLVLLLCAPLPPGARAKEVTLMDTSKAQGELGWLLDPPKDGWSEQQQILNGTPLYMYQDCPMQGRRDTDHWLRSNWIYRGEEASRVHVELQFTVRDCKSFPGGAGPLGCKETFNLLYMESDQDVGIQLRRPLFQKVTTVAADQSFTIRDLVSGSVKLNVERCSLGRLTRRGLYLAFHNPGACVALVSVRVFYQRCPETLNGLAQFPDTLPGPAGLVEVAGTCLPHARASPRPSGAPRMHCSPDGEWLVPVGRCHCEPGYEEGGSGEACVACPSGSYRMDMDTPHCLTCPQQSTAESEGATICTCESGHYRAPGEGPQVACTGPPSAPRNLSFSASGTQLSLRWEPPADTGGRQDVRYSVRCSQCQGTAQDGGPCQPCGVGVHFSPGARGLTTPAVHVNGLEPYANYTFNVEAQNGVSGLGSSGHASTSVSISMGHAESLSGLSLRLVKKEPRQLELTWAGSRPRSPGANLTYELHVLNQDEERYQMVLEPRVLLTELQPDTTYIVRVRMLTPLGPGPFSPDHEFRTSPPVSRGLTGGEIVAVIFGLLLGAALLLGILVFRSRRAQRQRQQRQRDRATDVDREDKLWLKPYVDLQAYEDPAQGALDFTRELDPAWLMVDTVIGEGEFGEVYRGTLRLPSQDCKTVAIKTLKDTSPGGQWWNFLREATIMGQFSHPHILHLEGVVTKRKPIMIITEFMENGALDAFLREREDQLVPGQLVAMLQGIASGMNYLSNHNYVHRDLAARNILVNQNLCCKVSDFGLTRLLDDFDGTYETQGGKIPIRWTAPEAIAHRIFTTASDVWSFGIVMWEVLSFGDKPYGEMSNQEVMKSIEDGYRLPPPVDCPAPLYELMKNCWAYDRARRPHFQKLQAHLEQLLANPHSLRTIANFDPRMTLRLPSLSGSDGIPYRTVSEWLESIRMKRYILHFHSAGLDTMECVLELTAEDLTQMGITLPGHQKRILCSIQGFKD
Ribosomal protein S6 kinase beta-1 (Homo sapiens), sequence (P23443 whole entry, looked up, the tested form may be a part): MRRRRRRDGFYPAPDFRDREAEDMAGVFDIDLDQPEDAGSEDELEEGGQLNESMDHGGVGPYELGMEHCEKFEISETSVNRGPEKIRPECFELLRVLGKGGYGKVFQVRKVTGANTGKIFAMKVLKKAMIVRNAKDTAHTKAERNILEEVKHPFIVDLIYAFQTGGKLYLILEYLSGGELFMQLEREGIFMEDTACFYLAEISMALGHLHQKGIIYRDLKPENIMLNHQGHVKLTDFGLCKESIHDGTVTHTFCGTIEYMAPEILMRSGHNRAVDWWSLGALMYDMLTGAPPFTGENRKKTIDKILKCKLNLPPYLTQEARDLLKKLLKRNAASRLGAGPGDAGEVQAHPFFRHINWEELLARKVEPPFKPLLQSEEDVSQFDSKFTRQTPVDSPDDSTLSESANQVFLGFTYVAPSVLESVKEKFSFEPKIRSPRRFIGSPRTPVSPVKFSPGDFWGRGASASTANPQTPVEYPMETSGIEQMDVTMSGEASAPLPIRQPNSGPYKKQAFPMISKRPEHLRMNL

A word on the inhibition: it is the change of the read-out against control, counted positive when it falls. The MRT last is the average time that molecules of a dose stay in the body. Consider `Cc1ccc(NC(=O)C2(C(=O)Nc3ccc(Nc4ncc(F)c(-c5cc(F)c6nc(C)n(C(C)C)c6c5)n4)cc3)CC2)cc1`, for which the inhibition result in data set [1] was “Active”. The result in the data set with MDA-MB-231 and with HeLa was Active. In addition, the Activity result in data set [2] and in data set [16] was “Non-Toxic” in each case. For the same compound, the AUMCt in data set [3] was 21 mg/L.hr. For the same compound, in data set [4], the MRT last came to 4 h. Moreover, the inhibition in the data set with Saccharomyces cerevisiae was found to be 48%; in [5] it was 0%; in data set [6], 73%; in [7], 61%; in [8], 3%; in data set [9] it was 93%. For the same compound, the inhibition in data set [10] is 7%; in [11], 78%; in data set [12], 63%; in data set [13], 0%; in [14], 7%; in data set [15], 37%.
For `COc1cc2nccc(Oc3ccc(NC(=O)C4(C(=O)Nc5ccc(F)cc5)CC4)cc3)c2cc1OC` [CABOZANTINIB], the inhibition entry in the data set on Mus musculus was “Active”.
